ChEMBL document CHEMBL3102799, “Glutathione-analogous peptidyl phosphorus esters as mechanism-based inhibitors of γ-glutamyl transpeptidase for probing cysteinyl-glycine binding site” (Bioorg Med Chem, 2014)
Activity calls are given as the source filed them. The calls are words filed in the database; no cut-off is given here.

How the values were obtained:
[1] = biological target: Glutathione hydrolase 1 proenzyme (Homo sapiens) (UniProt P19440); experiment: Inhibition of hydrolytic activity of human GGT using 7-(N-gamma-glutamylamino)-4-methylcoumarin as substrate assessed as release of AMC at 1 mM after 10 mins by fluorescence assay
Glutathione hydrolase 1 proenzyme (Homo sapiens), sequence (P19440 1-380 limits assumed): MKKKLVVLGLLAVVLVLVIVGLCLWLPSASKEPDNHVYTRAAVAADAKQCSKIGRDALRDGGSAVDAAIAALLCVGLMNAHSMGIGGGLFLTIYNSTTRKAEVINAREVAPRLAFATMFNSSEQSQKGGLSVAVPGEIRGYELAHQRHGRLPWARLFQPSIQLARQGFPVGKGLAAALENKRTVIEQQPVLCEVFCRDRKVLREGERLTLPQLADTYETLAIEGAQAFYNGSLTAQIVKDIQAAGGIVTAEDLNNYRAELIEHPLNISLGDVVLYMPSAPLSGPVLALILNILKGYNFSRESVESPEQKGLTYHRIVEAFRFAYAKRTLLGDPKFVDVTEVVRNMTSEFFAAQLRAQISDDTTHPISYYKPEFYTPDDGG
Glutathione hydrolase 1 proenzyme (Homo sapiens), sequence (P19440 381-569 limits assumed): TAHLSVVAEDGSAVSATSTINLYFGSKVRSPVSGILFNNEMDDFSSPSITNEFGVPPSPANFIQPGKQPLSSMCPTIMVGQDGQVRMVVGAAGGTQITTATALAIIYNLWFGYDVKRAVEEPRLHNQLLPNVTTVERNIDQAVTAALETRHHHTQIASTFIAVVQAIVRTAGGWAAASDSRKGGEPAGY
How it was run: (§1)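 Human GGT (HC-GTP, BSA-stabilised, used unpurified). Enzyme added to preincubated inhibitor plus 4.0 μM γ-Glu-AMC (final; Km 12.6 μM) in 100 mM sodium succinate pH 5.5, 25°C, no acceptor. AMC fluorescence (ex 350/em 440 nm) read continuously 10 min against AMC calibration; first-order fit of progress curves gives kobs; kon derived as kobs = kon[I]/(1+[S]/Km).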

Escherichia coli [2] = experiment: Inhibition of hydrolytic activity of Escherichia coli GGT using 7-(N-gamma-glutamylamino)-4-methylcoumarin as substrate assessed as release of AMC after 10 mins by fluorescence assay
[3] = biological target: Glutathione hydrolase 1 proenzyme (Homo sapiens) (UniProt P19440); experiment: Inhibition of hydrolytic activity of human GGT using 7-(N-gamma-glutamylamino)-4-methylcoumarin as substrate assessed as release of AMC after 10 mins by fluorescence assay; how it was run: as §1
Escherichia coli [4] = experiment: Inhibition of hydrolytic activity of Escherichia coli GGT using 7-(N-gamma-glutamylamino)-4-methylcoumarin as substrate assessed as release of AMC at 1 mM after 10 mins by fluorescence assay
How it was run: (§2)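 E. coli enzyme purified from periplasmic fraction of recombinant E. coli K-12 (SH642). Time-dependent inactivation, pseudo-first-order: enzyme added to preincubated inhibitor plus 0.2 μM γ-Glu-AMC (final; equals Km) in 100 mM sodium succinate pH 5.5, 25°C, no acceptor substrate. AMC release (ex 350/em 440 nm) followed continuously 10 min; progress curves fit first-order for kobs; kon from kobs = kon[I]/(1+[S]/Km).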

Escherichia coli [5] = experiment: Inhibition of hydrolytic activity of Escherichia coli GGT using 7-(N-gamma-glutamylamino)-4-methylcoumarin as substrate assessed as release of AMC at 1 mM by fluorescence assay; conditions: TDE = time-dependent effect; how it was run: as §2
Escherichia coli [6] = experiment: Binding affinity to Cys-Gly binding site of Escherichia coli GGT by ion-spray mass spectroscopy analysis
[7] = biological target: Glutathione hydrolase 1 proenzyme (Homo sapiens) (UniProt P19440); experiment: Irreversible inhibition of hydrolytic activity of human GGT using 7-(N-gamma-glutamylamino)-4-methylcoumarin as substrate assessed as release of AMC at 1 mM after 10 mins by fluorescence assay; how it was run: as §1
[8] = biological target: Glutathione hydrolase 1 proenzyme (Homo sapiens) (UniProt P19440); experiment: Ratio of acivicin to compound for hydrolytic activity of human GGT
[9] = biological target: Glutathione hydrolase 1 proenzyme (Homo sapiens) (UniProt P19440); experiment: Inhibition of hydrolytic activity of human GGT using 7-(N-gamma-glutamylamino)-4-methylcoumarin as substrate assessed as release of AMC by fluorescence assay; conditions: TDE = time-dependent effect; how it was run: as §1
Escherichia coli [10] = experiment: Inhibition of hydrolytic activity of Escherichia coli GGT using 7-(N-gamma-glutamylamino)-4-methylcoumarin as substrate assessed as release of AMC at 1.5 mM after 10 mins by fluorescence assay; how it was run: as §2

Row | Compound | inhibition [1] | K (Escherichia coli [2]) [M⁻¹ s⁻¹] | K [3] [M⁻¹ s⁻¹] | inhibition (Escherichia coli [5]) | also measured
1 | CCCC[C@H](O[P@](=O)(CCC(N)C(=O)O)Oc1ccccc1)C(=O)NCC(=O)O (stereo partly drawn) | inactive | 1.7 | – | – | –
2 | N[C@H](C(=O)O)[C@@H]1CC(Cl)=NO1 | – | 4200 | 0.4 | – | –
3 | CCC(OP(=O)(CCC(N)C(=O)O)Oc1ccccc1)C(=O)NCC(=O)O (mixture of isomers) | – | 80 | 75 | – | –
4 | CCCC[C@@H](O[P@@](=O)(CCC(N)C(=O)O)Oc1ccccc1)C(=O)NCC(=O)O (mixture of isomers) | inactive | – | – | – | inhibition (Escherichia coli [4]): inactive
5 | CCCC[C@@H](O[P@](=O)(CCC(N)C(=O)O)Oc1ccccc1)C(=O)NCC(=O)O (mixture of isomers) | inactive | 1.3 | – | – | –
6 | CCCC[C@H](O[P@@](=O)(CCC(N)C(=O)O)Oc1ccccc1)C(=O)NCC(=O)O (mixture of isomers) | – | 50.7 | 63.2 | tde | –
7 | CCCC[C@H](O[P@@](=O)(CCC(N)C(=O)O)Oc1ccccc1)C(=O)OC (mixture of isomers) | inactive | 8.83 | – | tde | –
8 | CC[C@H](O[P@@](=O)(CCC(N)C(=O)O)Oc1ccccc1)C(=O)NCC(=O)O (mixture of isomers) | – | 109 | 145 | tde | Activity (Escherichia coli [6]): Active; inhibition [7]: Active; Ratio [8]: > 360
9 | CC[C@H](O[P@](=O)(CCC(N)C(=O)O)OC)C(=O)NCC(=O)O (mixture of isomers) | inactive | – | – | – | inhibition (Escherichia coli [4]): inactive
10 | NC(CCP(=O)(OCC(=O)NCC(=O)O)Oc1ccccc1)C(=O)O (mixture of isomers) | – | 80.6 | 44.5 | – | –
11 | NC(CC[P@@](=O)(Oc1ccccc1)O[C@@H](CCl)C(=O)NCC(=O)O)C(=O)O (mixture of isomers) | – | 188 | 40.3 | tde | –
12 | NC(CC[P@@](=O)(Oc1ccccc1)O[C@@H](CI)C(=O)NCC(=O)O)C(=O)O (mixture of isomers) | – | 98.4 | 43.6 | tde | –
13 | NC(CC[P@@](=O)(Oc1ccccc1)O[C@@H](Cc1ccccc1)C(=O)NCC(=O)O)C(=O)O (mixture of isomers) | – | 389 | 4.44 | tde | –
14 | N[C@@H](CCP(=O)(CCC(=O)NCC(=O)O)Oc1ccccc1)C(=O)O (mixture of isomers) | – | – | 1.35 | – | inhibition [9]: tde; inhibition (Escherichia coli [10]): inactive
